Measured values: ChEMBL document CHEMBL5107948, “Activity-based protein profiling reveals deubiquitinase and aldehyde dehydrogenase targets of a cyanopyrrolidine probe” (RSC Med Chem, 2021)
Active and inactive are the calls of the source. The calls are words filed in the database; no cut-off is given here.

Tests used:
Type in all cases: cell-based
HEK293 = assay: Binding affinity to ALDH in human HEK293 cells assessed as fold change at 30 nM incubated for 3 to 18 hrs by LFQ-chemical proteomics analysis; settings: time 3-18 hrs
Procedure, shortened: (§1)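 HEK293 cells exposed to alkyne ABP or DMSO for 3, 6 or 18 h, washed, lysed in PBS/1% Triton X-100/0.1% SDS. Lysates (400 µg, biological triplicates) CuAAC-ligated to AzRB (100 µM, CuSO4 1 mM, TCEP 1 mM, TBTA 100 µM, 1 h RT). NeutrAvidin enrichment, on-bead TCEP/CAA reduction-alkylation, overnight trypsin digest at 37 °C, LC-MS/MS label-free quantification. Two-sample t-test against DMSO (n=3, permutation FDR 0.01, S0=1).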

[1] = target: Ubiquitin carboxyl-terminal hydrolase isozyme L1 (Homo sapiens) (UniProt P09936); assay: Binding affinity to UCHL1 in human HEK293 cells at 31 nM by TAMRA labelled pulldown based In-gel fluorescence analysis
Chain of Ubiquitin carboxyl-terminal hydrolase isozyme L1 (Homo sapiens) (P09936 whole entry, looked up): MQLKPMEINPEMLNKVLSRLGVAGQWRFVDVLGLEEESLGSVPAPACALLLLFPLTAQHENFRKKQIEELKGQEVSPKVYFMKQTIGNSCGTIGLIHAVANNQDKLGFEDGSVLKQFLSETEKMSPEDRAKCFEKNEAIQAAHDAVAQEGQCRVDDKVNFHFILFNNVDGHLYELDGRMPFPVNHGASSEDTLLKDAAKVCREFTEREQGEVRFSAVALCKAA
Procedure, shortened: (§2)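 HEK293 cells treated with ABP; lysate (150 µg) CuAAC-ligated to AzTB, precipitated, resuspended. 100 µg incubated with streptavidin magnetic beads 2 h RT, washed with 0.2% SDS/PBS, eluted by boiling 10 min at 95 °C. Eluates run on SDS-PAGE and read by TAMRA in-gel fluorescence or by immunoblot on nitrocellulose with HRP chemiluminescence.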

[2] = target: Ubiquitin carboxyl-terminal hydrolase isozyme L1 (Homo sapiens) (UniProt P09936); assay: Binding affinity to UCHL1 in human HEK293 cells at 31 nM by TAMRA labelled pulldown based immunoblotting analysis; procedure, shortened: as §2
[3] = target: Ubiquitin carboxyl-terminal hydrolase isozyme L1 (Homo sapiens) (UniProt P09936); assay: Binding affinity to UCHL1 in human HEK293 cells at 40 nM incubated for 3 hrs by In-gel fluorescence analysis
Procedure, shortened: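 HEK293 cells given 10–2500 nM ABP for 3, 6 or 18 h. Lysates clicked to AzTB, mixed with Laemmli buffer at 0.31% v/v final BME for 5 min without boiling, resolved on 12% acrylamide gels, imaged by in-gel TAMRA fluorescence.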

[4] = target: Aldehyde dehydrogenase family 3 member A2 (Homo sapiens) (UniProt P51648); assay: Binding affinity to ALDH3A2 in human HEK293 cells assessed as fold change at 130 nM incubated for 3 to 6 hrs by LFQ-chemical proteomics analysis; settings: time 3-6 hrs; procedure, shortened: as §1
Chain of Aldehyde dehydrogenase family 3 member A2 (Homo sapiens) (P51648 whole entry): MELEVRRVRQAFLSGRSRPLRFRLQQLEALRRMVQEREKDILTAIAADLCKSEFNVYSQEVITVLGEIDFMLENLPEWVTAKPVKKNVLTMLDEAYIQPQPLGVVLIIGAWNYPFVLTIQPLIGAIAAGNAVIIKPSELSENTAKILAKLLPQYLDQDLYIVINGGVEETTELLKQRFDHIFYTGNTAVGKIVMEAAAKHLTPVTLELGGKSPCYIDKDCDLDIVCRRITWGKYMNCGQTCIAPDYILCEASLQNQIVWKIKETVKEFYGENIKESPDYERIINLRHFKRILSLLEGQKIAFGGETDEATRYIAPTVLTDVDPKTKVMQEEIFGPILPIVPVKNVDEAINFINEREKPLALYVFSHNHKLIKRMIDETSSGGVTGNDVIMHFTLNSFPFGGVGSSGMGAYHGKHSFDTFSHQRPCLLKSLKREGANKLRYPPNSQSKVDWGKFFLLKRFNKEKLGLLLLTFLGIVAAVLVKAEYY

[5] = target: T1, Glutamine amidotransferase-like class 1 domain-containing protein 3, mitochondrial (Homo sapiens) (UniProt P0DPI2); assay: Binding affinity to GATD3A in human HEK293 cells assessed as fold change at 130 nM incubated for 3 to 6 hrs by LFQ-chemical proteomics analysis; settings: time 3-6 hrs; procedure, shortened: as §1
T1 sequence (whole entry): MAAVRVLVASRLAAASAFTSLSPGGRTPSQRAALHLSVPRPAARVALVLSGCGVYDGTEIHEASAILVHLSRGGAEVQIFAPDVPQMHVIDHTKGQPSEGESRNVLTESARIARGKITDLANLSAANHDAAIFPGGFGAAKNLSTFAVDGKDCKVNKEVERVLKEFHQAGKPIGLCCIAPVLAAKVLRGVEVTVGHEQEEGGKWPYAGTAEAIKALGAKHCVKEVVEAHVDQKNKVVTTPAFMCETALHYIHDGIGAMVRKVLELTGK

[6] = target: Ubiquitin carboxyl-terminal hydrolase isozyme L1 (Homo sapiens) (UniProt P09936); assay: Binding affinity to UCHL1 in human HEK293 cells assessed as fold change at 130 nM incubated for 3 to 6 hrs by LFQ-chemical proteomics analysis; settings: time 3-6 hrs; procedure, shortened: as §1
[7] = target: T1, Glutamine amidotransferase-like class 1 domain-containing protein 3, mitochondrial (Homo sapiens); assay: Binding affinity to GATD3A in human HEK293 cells assessed as fold change at 30 nM incubated for 3 to 18 hrs by LFQ-chemical proteomics analysis; settings: time 3-18 hrs; procedure, shortened: as §1
[8] = target: Ubiquitin carboxyl-terminal hydrolase isozyme L1 (Homo sapiens) (UniProt P09936); assay: Binding affinity to UCHL1 in human HEK293 cells assessed as fold change at 30 nM incubated for 3 to 18 hrs by LFQ-chemical proteomics analysis; settings: time 3-18 hrs; procedure, shortened: as §1
[9] = target: T2, Aldehyde dehydrogenase, mitochondrial (Homo sapiens) (UniProt P05091); assay: Binding affinity to ALDH2 in human HEK293 cells assessed as fold change at 130 nM incubated for 3 to 6 hrs by LFQ-chemical proteomics analysis; settings: time 3-6 hrs; procedure, shortened: as §1
T2 sequence (whole entry): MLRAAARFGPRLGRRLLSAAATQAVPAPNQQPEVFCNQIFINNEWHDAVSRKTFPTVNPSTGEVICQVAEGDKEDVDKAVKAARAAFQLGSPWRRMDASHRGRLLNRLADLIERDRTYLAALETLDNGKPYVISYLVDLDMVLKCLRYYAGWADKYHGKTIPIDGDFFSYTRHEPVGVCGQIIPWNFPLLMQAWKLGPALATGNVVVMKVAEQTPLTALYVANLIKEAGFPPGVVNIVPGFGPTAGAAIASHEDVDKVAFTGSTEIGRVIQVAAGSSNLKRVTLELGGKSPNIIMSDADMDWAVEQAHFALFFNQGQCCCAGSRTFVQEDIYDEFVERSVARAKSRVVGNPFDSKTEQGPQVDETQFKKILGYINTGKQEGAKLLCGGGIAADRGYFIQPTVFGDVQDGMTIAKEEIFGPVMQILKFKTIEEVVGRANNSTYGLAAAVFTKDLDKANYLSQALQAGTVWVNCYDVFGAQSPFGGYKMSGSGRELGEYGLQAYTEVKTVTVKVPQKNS

[10] = target: 4-trimethylaminobutyraldehyde dehydrogenase (Homo sapiens) (UniProt P49189); assay: Binding affinity to ALDH9A1 in human HEK293 cells assessed as fold change at 130 nM incubated for 3 to 6 hrs by LFQ-chemical proteomics analysis; settings: time 3-6 hrs; procedure, shortened: as §1
Chain of 4-trimethylaminobutyraldehyde dehydrogenase (Homo sapiens) (P49189 whole entry): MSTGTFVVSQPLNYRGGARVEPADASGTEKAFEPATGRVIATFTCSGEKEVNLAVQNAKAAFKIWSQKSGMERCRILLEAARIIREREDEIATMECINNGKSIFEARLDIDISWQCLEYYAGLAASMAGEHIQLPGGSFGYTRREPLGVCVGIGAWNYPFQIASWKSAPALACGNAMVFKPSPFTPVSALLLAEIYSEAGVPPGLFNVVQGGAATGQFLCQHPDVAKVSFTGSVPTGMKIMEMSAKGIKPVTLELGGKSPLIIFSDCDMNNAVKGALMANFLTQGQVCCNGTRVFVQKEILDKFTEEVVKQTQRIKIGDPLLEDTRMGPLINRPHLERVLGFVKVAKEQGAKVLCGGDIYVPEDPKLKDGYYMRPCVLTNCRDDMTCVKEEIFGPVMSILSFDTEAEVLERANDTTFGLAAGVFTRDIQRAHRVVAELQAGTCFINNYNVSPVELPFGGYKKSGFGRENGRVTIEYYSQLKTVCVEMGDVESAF

[11] = target: 4-trimethylaminobutyraldehyde dehydrogenase (Homo sapiens) (UniProt P49189); assay: Inhibition of ALDH9A1 in human HEK293 cells at 250 nM in presence of ABP MT16-205 by Competitive pulldown based immunoblotting analysis
Procedure, shortened: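 Lysates AzTB-clicked, streptavidin bead pulldown (2 h RT), boiled elution, SDS-PAGE. Target detected by immunoblot: 3% BSA/TBS-T block, primary antibody 1.5 h RT or overnight at 4 °C, HRP secondary, chemiluminescence.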

[12] = target: Ubiquitin carboxyl-terminal hydrolase isozyme L1 (Homo sapiens) (UniProt P09936); assay: Binding affinity to UCHL1 in human HEK293 cells at 130 to 500 nM in presence of ABP MT16-205 by LFQ-NanoLC-MS/MS analysis; settings: dose 130-500 nM, DDE = dose-dependent effect
Procedure, shortened: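 Competition format: HEK293 cells pre-treated 1 h with competitor or DMSO, then exposed to ABP MT16-205. Lysis in PBS/Triton/SDS buffer, AzRB click ligation, NeutrAvidin pulldown, on-bead TCEP/chloroacetamide treatment and overnight tryptic digestion. Label-free LC-MS/MS; two-sample t-test versus control (n=3, permutation FDR 0.01, S0=1).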

Activity [1]	Activity [2]	Activity [3]	fold change (FC) [4]	fold change (FC) [5]	fold change (FC) [6]	fold change (FC) [7]	fold change (FC) [8]	fold change (FC) [9]	fold change (FC) [10]	inhibition [11]	Activity [12]	Structure (SMILES)	fold change (FC) (HEK293)
Active	Active	Active	> 64	> 64	> 64	> 16	> 16	> 64	> 64			C#Cc1ccc(-c2cnc(NC(=O)[C@H]3CCN(C#N)C3)s2)cc1	> 16
										Active	Dde	N#CN1CC[C@H](C(=O)Nc2ncc(-c3ccccc3)s2)C1	
